Laboratory results taken from ChEMBL document CHEMBL4145650, “Napabucasin and Related Heterocycle-Fused Naphthoquinones as STAT3 Inhibitors with Antiproliferative Activity against Cancer Cells” (J Nat Prod, 2018).
Calls of active or inactive are those of the source. The rule behind the calls is not given here.

Experiments:
MDA-MB-231 [1] = experiment: Antiproliferative activity against human MDA-MB-231 cells measured after 48 hrs by MTT assay; format: functional, cell-based; details: MDA-MB-231, 48 h
Summary of the method: (§1)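 Cells kept in 10% FBS medium with penicillin/streptomycin/L-glutamine at 37 °C, 5% CO2 (MDA-MB-231 in DMEM, K562 in RPMI 1640). Viability read by MTT reduction to formazan after 48 h of exposure. IC50 obtained by nonlinear regression against vehicle control, given as mean ±SD of three independent experiments (n = 2 where footnoted).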

K562 [2] = experiment: Antiproliferative activity against human K562 cells measured after 48 hrs by MTT assay; format: functional, cell-based; details: K562, 48 h; summary of the method: as §1
MDA-MB-231 [3] = experiment: Induction of apoptosis in human MDA-MB-231 cells assessed as viable cells at 10 umol/L measured after 2 hrs by annexin-V-FITC/7-AAD staining based flow cytometric analysis (reference value: 97 to 98%); format: functional; details: MDA-MB-231, 2 h, read-out: Activity
MDA-MB-231 [4] = experiment: Induction of apoptosis in human MDA-MB-231 cells assessed as viable cells at 10 umol/L measured after 4 hrs by annexin-V-FITC/7-AAD staining based flow cytometric analysis (reference value: 97 to 98%); format: functional; details: MDA-MB-231, 4 h, read-out: Activity
MDA-MB-231 [5] = experiment: Induction of apoptosis in human MDA-MB-231 cells assessed as viable cells at 10 umol/L measured after 6 hrs by annexin-V-FITC/7-AAD staining based flow cytometric analysis (reference value: 97 to 98%); format: functional; details: MDA-MB-231, 6 h, read-out: Activity
MDA-MB-231 [6] = experiment: Induction of apoptosis in human MDA-MB-231 cells assessed as viable cells at 10 umol/L measured after 8 hrs by annexin-V-FITC/7-AAD staining based flow cytometric analysis (reference value: 97 to 98%); format: functional; details: MDA-MB-231, 8 h, read-out: Activity
MDA-MB-231 [7] = experiment: Induction of apoptosis in human MDA-MB-231 cells assessed as viable cells at 10 umol/L measured after 24 hrs by annexin-V-FITC/7-AAD staining based flow cytometric analysis (reference value: 97 to 98%); format: functional; details: MDA-MB-231, 24 h, read-out: Activity
MDA-MB-231 [8] = experiment: Induction of apoptosis in human MDA-MB-231 cells assessed as late apoptotic cells at 10 umol/L measured after 8 hrs by annexin-V-FITC/7-AAD staining based flow cytometric analysis relative to control; format: functional
MDA-MB-231 [9] = experiment: Induction of apoptosis in human MDA-MB-231 cells assessed as late apoptotic cells at 10 umol/L measured after 24 hrs by annexin-V-FITC/7-AAD staining based flow cytometric analysis relative to control; format: functional
MDA-MB-231 [10] = experiment: Induction of apoptosis in human MDA-MB-231 cells assessed as late apoptotic cells at 10 umol/L measured after 4 hrs by annexin-V-FITC/7-AAD staining based flow cytometric analysis relative to control; format: functional
MDA-MB-231 [11] = experiment: Induction of apoptosis in human MDA-MB-231 cells assessed as increase in early apoptotic cells at 10 umol/L measured after 4 to 24 hrs by annexin-V-FITC/7-AAD staining based flow cytometric analysis; format: functional, cell-based
MDA-MB-231 [12] = experiment: Cell cycle arrest in human MDA-MB-231 cells assessed as accumulation at sub-G0 phase at 1 uM measured after 24 hrs by propidium iodide staining based flow cytometry (reference value: 3%); format: functional
MDA-MB-231 [13] = experiment: Cell cycle arrest in human MDA-MB-231 cells assessed as accumulation at G1 phase at 1 uM measured after 24 hrs by propidium iodide staining based flow cytometry (reference value: 62%); format: functional
MDA-MB-231 [14] = experiment: Cell cycle arrest in human MDA-MB-231 cells assessed as accumulation at S phase at 1 uM measured after 24 hrs by propidium iodide staining based flow cytometry (reference value: 12%); format: functional
MDA-MB-231 [15] = experiment: Cell cycle arrest in human MDA-MB-231 cells assessed as accumulation at G2 phase at 1 uM measured after 24 hrs by propidium iodide staining based flow cytometry (reference value: 23%); format: functional
MDA-MB-231 [16] = experiment: Cell cycle arrest in human MDA-MB-231 cells assessed as accumulation at sub-G0 phase at 3 uM measured after 24 hrs by propidium iodide staining based flow cytometry (reference value: 3%); format: functional
MDA-MB-231 [17] = experiment: Cell cycle arrest in human MDA-MB-231 cells assessed as accumulation at G1 phase at 3 uM measured after 24 hrs by propidium iodide staining based flow cytometry (reference value: 62%); format: functional
MDA-MB-231 [18] = experiment: Cell cycle arrest in human MDA-MB-231 cells assessed as accumulation at S phase at 3 uM measured after 24 hrs by propidium iodide staining based flow cytometry (reference value: 12%); format: functional
MDA-MB-231 [19] = experiment: Cell cycle arrest in human MDA-MB-231 cells assessed as accumulation at G2 phase at 3 uM measured after 24 hrs by propidium iodide staining based flow cytometry (reference value: 23%); format: functional
MDA-MB-231 [20] = experiment: Cell cycle arrest in human MDA-MB-231 cells assessed as accumulation at sub-G0 phase at 10 uM measured after 24 hrs by propidium iodide staining based flow cytometry (reference value: 3%); format: functional
MDA-MB-231 [21] = experiment: Cell cycle arrest in human MDA-MB-231 cells assessed as accumulation at G1 phase at 10 uM measured after 24 hrs by propidium iodide staining based flow cytometry (reference value: 62%); format: functional
MDA-MB-231 [22] = experiment: Cell cycle arrest in human MDA-MB-231 cells assessed as accumulation at S phase at 10 uM measured after 24 hrs by propidium iodide staining based flow cytometry (reference value: 12%); format: functional
MDA-MB-231 [23] = experiment: Cell cycle arrest in human MDA-MB-231 cells assessed as accumulation at G2 phase at 10 uM measured after 24 hrs by propidium iodide staining based flow cytometry (reference value: 23%); format: functional
MDA-MB-231 [24] = experiment: Cell cycle arrest in human MDA-MB-231 cells assessed as accumulation at sub-G0 phase at 30 uM measured after 24 hrs by propidium iodide staining based flow cytometry (reference value: 3%); format: functional
MDA-MB-231 [25] = experiment: Cell cycle arrest in human MDA-MB-231 cells assessed as accumulation at G1 phase at 30 uM measured after 24 hrs by propidium iodide staining based flow cytometry (reference value: 62%); format: functional
MDA-MB-231 [26] = experiment: Cell cycle arrest in human MDA-MB-231 cells assessed as accumulation at S phase at 30 uM measured after 24 hrs by propidium iodide staining based flow cytometry (reference value: 12%); format: functional
MDA-MB-231 [27] = experiment: Cell cycle arrest in human MDA-MB-231 cells assessed as accumulation at G2 phase at 30 uM measured after 24 hrs by propidium iodide staining based flow cytometry (reference value: 23%); format: functional
K562 [28] = experiment: Induction of superoxide generation in human K562 cells at 5 umol/L measured after 24 hrs in presence of NQO1 inhibitor dicoumarol by DHE staining based flow cytometry; format: functional, cell-based
Summary of the method: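 Cells were treated with compound at 5 μmol/L or DMSO for 24 h, with or without dicoumarol preincubation (5 μmol/L, 30 min), then stained with DHE for 30 min. 2-OH-DHE fluorescence was read by flow cytometry and expressed relative to vehicle control. At least three independent measurements.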

[29] = biological target: T1, Signal transducer and activator of transcription 3 (Homo sapiens, UniProt P40763); experiment: Inhibition of STAT3 phosphorylation at Y705 in human MDA-MB-231 cells after 4 hrs by HTRF assay; format: cell-based
Summary of the method: (§2)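 MDA-MB-231 cells (10^5/well) were left to adhere overnight, serum-starved for 4 h in DMEM, then treated with 0.1–30 μmol/L compound (0.5% final DMSO) for 4 h at 37 °C. Lysates were incubated 24 h at room temperature with Eu-cryptate/d2 antibody pairs for phospho-STAT3 (Y705) or total STAT3. The 665/620 nm HTRF ratio was taken and phospho/total normalized. EC50 was obtained by nonlinear regression.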

MDA-MB-231 [30] = experiment: Effect on total STAT3 level in human MDA-MB-231 cells at 0.1 to 30 umol/L after 4 hrs by HTRF assay; format: cell-based; details: mda-mb-231, 4 h; summary of the method: as §2
[31] = biological target: T1, Signal transducer and activator of transcription 3; experiment: Inhibition of STAT3 phosphorylation at Y705 in human MDA-MB-231 cells assessed as reduction in ratio of phosphorylated STAT3 to total STAT3 level after 4 hrs by HTRF assay; format: cell-based; summary of the method: as §2
[32] = biological target: T1, Signal transducer and activator of transcription 3; experiment: Binding affinity to STAT3 in human MDA-MB-231 cells at 100 uM measured after 1 hr by DARTS-Western blot analysis; format: cell-based
Summary of the method: (§3)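 A nondenaturing lysate of MDA-MB-231 cells (M-PER with protease and phosphatase inhibitors) was incubated with compound at 100 μmol/L or DMSO for 1 h at room temperature in the dark. TNC buffer pH 8.0 was added, then thermolysin (1:3000 of protein) for 30 min at room temperature; undigested controls were kept. Run on SDS-PAGE with 10 μg protein per lane, then Western blot with anti-STAT3.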

[33] = biological target: T1, Signal transducer and activator of transcription 3; experiment: Binding affinity to STAT3 in human MDA-MB-231 cells at 100 uM treated for 1 hr followed by thermolysin addition measured after 30 mins by DARTS-Western blot analysis; format: cell-based; summary of the method: as §3
MDA-MB-231 [34] = experiment: Induction of apoptosis in human MDA-MB-231 cells assessed as late apoptotic cells at 10 umol/L measured after 4 hrs by annexin-V-FITC/7-AAD staining based flow cytometric analysis relative to control

T1 sequence (P40763 whole entry): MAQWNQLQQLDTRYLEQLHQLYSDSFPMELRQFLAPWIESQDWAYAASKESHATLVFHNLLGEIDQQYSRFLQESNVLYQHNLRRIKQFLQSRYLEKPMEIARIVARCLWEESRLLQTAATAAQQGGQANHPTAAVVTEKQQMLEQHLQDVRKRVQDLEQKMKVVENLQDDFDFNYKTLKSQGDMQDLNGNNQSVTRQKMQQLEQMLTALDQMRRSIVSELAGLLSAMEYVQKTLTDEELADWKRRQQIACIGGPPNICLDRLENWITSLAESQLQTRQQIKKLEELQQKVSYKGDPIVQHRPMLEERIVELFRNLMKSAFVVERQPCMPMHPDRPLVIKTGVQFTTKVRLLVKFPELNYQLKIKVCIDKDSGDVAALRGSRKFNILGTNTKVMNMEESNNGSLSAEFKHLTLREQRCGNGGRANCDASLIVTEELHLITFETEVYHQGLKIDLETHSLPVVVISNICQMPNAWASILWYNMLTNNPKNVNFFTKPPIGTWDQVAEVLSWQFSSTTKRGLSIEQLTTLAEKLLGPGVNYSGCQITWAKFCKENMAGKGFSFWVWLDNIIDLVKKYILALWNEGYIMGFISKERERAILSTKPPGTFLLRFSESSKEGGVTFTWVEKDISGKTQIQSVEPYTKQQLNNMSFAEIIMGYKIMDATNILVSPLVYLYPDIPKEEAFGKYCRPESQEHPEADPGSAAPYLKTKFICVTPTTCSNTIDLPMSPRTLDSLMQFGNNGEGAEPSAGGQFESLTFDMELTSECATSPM

IC50 (MDA-MB-231 [1]): 0.74 µM
IC50 (K562 [2]): 1.1 µM
EC50 [29]: 0.87 µM
EC50 [31]: 0.8 µM
Activity [32]: inactive
Activity [33]: Active
Structure (SMILES): CC(=O)c1cc2c(o1)-c1ccccc1C(=O)C2=O
viability at 10 µM (MDA-MB-231 [3]): 93%
viability at 10 µM (MDA-MB-231 [4]): 82%
viability at 10 µM (MDA-MB-231 [5]): 83%
viability at 10 µM (MDA-MB-231 [6]): 67%
viability at 10 µM (MDA-MB-231 [7]): 9%
Activity (MDA-MB-231 [8]): 31%
Activity (MDA-MB-231 [9]): 89%
Activity (MDA-MB-231 [10]): 14%
Activity (MDA-MB-231 [11]): inactive
Activity (MDA-MB-231 [12]): 3%
Activity (MDA-MB-231 [13]): 60%
Activity (MDA-MB-231 [14]): 14%
Activity (MDA-MB-231 [15]): 23%
Activity (MDA-MB-231 [16]): 5%
Activity (MDA-MB-231 [17]): 59%
Activity (MDA-MB-231 [18]): 13%
Activity (MDA-MB-231 [19]): 23%
Activity (MDA-MB-231 [20]): inactive
Activity (MDA-MB-231 [21]): 63%
Activity (MDA-MB-231 [22]): 15%
Activity (MDA-MB-231 [23]): 20%
Activity (MDA-MB-231 [24]): 5%
Activity (MDA-MB-231 [25]): 60%
Activity (MDA-MB-231 [26]): 15%
Activity (MDA-MB-231 [27]): 20%
Activity (K562 [28]): inactive
Activity (MDA-MB-231 [30]): Non-Toxic
Activity (MDA-MB-231 [34]): 14%
